Usually IC50 stands for the concentration needed to halve the response being measured.

The species named for one assay is Homo sapiens. Nature of the assay: Direct inhibition of the IgE-Germ line promoter (IGE-GLP-RGA) activity which is responsible in synthesis of IgE in human splenocytes. Format: functional. In outline: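 BL2 B-cells were stably transfected with luciferase under a 630 bp IgE-germline promoter fragment and selected in G418. Cells were lysed for dual-luciferase readout in duplicates, and IC₅₀ came from a logistic fit.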

A further assay deals with B-cell. Nature of the assay: Antiproliferative effects in the human B-cell line transfected with a plasmid in which luciferase gene is under the control of a 630bp, involved in the IL-4 response which induces IgE-GLP activity. Format: functional, cell-based. In outline:
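Viability of the stably transfected BL2 luciferase-reporter clone was measured in cultures run in parallel with the reporter assay. Intact mitochondria were quantified in duplicates, and half-maximal inhibition came from a logistic fit.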

In assay [1] the target is Epidermal growth factor receptor (Homo sapiens, UniProt P00533). Nature of the assay: Inhibition of EGF-induced Tyrosine phosphorylation in A431 cells expressing EGF-R.
Sequence of Epidermal growth factor receptor (P00533 whole entry): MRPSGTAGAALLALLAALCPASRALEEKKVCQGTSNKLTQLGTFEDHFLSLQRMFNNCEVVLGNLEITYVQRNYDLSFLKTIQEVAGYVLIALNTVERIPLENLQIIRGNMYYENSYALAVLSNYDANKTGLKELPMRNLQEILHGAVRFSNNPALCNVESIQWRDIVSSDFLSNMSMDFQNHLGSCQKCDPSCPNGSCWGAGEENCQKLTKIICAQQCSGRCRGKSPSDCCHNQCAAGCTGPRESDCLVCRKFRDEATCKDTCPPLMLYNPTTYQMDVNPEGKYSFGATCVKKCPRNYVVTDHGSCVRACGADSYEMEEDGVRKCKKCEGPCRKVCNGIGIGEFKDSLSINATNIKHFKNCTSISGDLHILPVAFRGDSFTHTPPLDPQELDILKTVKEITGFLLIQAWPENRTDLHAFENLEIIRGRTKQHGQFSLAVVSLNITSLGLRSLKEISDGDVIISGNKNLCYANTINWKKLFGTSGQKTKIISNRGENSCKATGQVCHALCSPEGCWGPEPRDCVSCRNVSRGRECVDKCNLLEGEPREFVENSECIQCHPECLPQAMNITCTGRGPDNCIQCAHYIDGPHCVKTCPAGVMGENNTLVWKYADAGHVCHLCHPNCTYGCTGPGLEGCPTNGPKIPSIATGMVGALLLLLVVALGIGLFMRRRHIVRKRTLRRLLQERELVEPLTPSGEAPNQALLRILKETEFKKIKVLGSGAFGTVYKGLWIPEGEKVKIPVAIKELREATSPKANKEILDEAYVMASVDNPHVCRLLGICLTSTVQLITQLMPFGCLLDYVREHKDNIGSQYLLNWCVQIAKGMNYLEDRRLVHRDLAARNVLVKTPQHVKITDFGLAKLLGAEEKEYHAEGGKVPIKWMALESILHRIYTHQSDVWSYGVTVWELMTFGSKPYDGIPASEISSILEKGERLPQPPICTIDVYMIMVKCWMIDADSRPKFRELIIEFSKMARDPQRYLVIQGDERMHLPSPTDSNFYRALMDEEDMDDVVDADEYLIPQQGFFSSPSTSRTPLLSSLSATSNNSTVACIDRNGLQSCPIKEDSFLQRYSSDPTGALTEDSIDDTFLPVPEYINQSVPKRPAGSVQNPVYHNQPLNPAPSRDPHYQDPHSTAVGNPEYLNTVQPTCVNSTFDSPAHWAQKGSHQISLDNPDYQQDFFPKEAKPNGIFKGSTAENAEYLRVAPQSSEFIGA

With `Cc1csc2ncnc(N[C@@H](C)c3ccccc3)c12`, the values for the IC50 in the assay filed under Homo sapiens and with B-cell were 130 nM and 1480 nM, respectively.
As to `Cc1cc(N[C@@H](C)c2ccccc2)nc(N)n1`, the IC50 in the assay listed under Homo sapiens and with B-cell was more than 2000 nM each time.
Regarding `C[C@H](Nc1ncnc2sccc12)c1ccccc1`, the IC50 is 370 nM in the assay listed under Homo sapiens and more than 2000 nM with B-cell.
Take `c1ccc(CNc2ncnc3ccccc23)cc1`: the IC50 in the assay filed under Homo sapiens and in the assay on B-cell was more than 2000 nM each time.
Take `Cc1cc2c(N[C@@H](C)c3ccccc3)[nH]cnc-2n1`: the IC50 in the assay filed under Homo sapiens and in the assay on B-cell was more than 2000 nM in each case.
For the compound `C[C@H](Nc1ncnc2ccccc12)c1ccccc1`, the values for the IC50 in the assay filed under Homo sapiens and in the assay on B-cell were 127 nM and more than 2000 nM, respectively.
For the compound `Cc1ccc([C@H](C)Nc2ncnc3ccccc23)cc1`, the results for the IC50 in the assay listed under Homo sapiens and with B-cell were 46 nM and more than 2000 nM, respectively.
Take `C[C@H](Nc1ccnc2ccccc12)c1ccccc1`: the IC50 was 701 nM in the assay filed under Homo sapiens and more than 2000 nM with B-cell.
Turning to `COc1ccc([C@H](C)Nc2ncnc3ccccc23)cc1`, the IC50 is 45 nM in the assay listed under Homo sapiens and more than 2000 nM in the assay with B-cell.
On to `C[C@H](Nc1nccc2ccccc12)c1ccccc1`, for which the IC50 in the assay filed under Homo sapiens and in the assay on B-cell was more than 2000 nM each time.
Take `CC[C@H](Nc1ncnc2ccccc12)c1ccccc1`: the IC50 in the assay listed under Homo sapiens is 147 nM; in the assay with B-cell it was more than 2000 nM.
In turn, `C[C@H](Nc1[nH]cnc2c3ccccc3nc1-2)c1ccccc1` showed an IC50 in assay [1] of 50 nM.
In the case of `C[C@@H](Nc1ncnc2ccccc12)c1ccc2ccccc2c1`, the IC50 in the assay filed under Homo sapiens and with B-cell was more than 2000 nM each time.
For `Cc1cc(N[C@@H](C)c2ccccc2)c2ccccc2n1`, the IC50 in the assay filed under Homo sapiens and in the assay with B-cell was more than 2000 nM throughout.
Regarding `COc1cccc([C@H](C)Nc2ncnc3ccccc23)c1`, the IC50 in the assay listed under Homo sapiens is 23 nM; in the assay on B-cell, more than 2000 nM.
Take `C[C@@H](Nc1ncnc2ccccc12)C1CCCCC1`: the IC50 in the assay listed under Homo sapiens and with B-cell was more than 2000 nM each time.
Take `Cc1csc2c(N[C@@H](C)c3ccccc3)ncnc12`: the IC50 in the assay filed under Homo sapiens and with B-cell was more than 2000 nM throughout.
As for `c1ccc2c(c1)CC[C@@H]2Nc1ncnc2ccccc12`, the IC50 in the assay filed under Homo sapiens and in the assay on B-cell was more than 2000 nM in each case.
On to `c1ccc2c(c1)CC[C@H]2Nc1ncnc2ccccc12`, for which the IC50 in the assay listed under Homo sapiens is 1020 nM; in the assay on B-cell, more than 2000 nM.
`c1ccc(Nc2ncnc3ccccc23)cc1`: the concentration for half-maximal inhibition (IC50) in the assay listed under Homo sapiens and with B-cell was more than 2000 nM throughout.
Turning to `CSc1nccc(N[C@@H](C)c2ccccc2)n1`, the figures for the IC50 in the assay filed under Homo sapiens and in the assay with B-cell were 931 nM and more than 2000 nM, respectively.
Consider `C[C@@H](Nc1ncnc2ccccc12)c1ccccc1`, for which the IC50 in the assay listed under Homo sapiens and in the assay with B-cell was more than 2000 nM each time.
Turning to `C[C@H](Nc1ncnc2ccccc12)c1ccc2ccccc2c1`, the concentration for half-maximal inhibition (IC50) in the assay filed under Homo sapiens worked out at 14 nM; with B-cell, 1630 nM.
Turning to `C[C@H](Nc1ncnc2ccccc12)C1CCCCC1`, the IC50 in the assay filed under Homo sapiens was 81 nM; in the assay with B-cell, more than 2000 nM.
In the same order, the values of `OC[C@H](Nc1ncnc2ccccc12)c1ccccc1` are 149 nM and more than 2000 nM.
On to `C[C@H](Nc1ncnc2ccccc12)c1ccc(Br)cc1`, for which the IC50 in the assay filed under Homo sapiens is 72 nM; in the assay with B-cell, more than 2000 nM.
`COc1cc2ncnc(N[C@@H](C)c3ccccc3)c2cc1OC`: the IC50 in the assay listed under Homo sapiens and in the assay on B-cell was more than 2000 nM each time.
With `C[C@H](Nc1ncnc2ccsc12)c1ccccc1`, the IC50 in the assay listed under Homo sapiens and in the assay on B-cell was more than 2000 nM throughout.
Turning to `C[C@H](Nc1[nH]cnc2ncnc1-2)c1ccccc1`, the IC50 in the assay listed under Homo sapiens and with B-cell was more than 2000 nM in each case.
With `CC(c1ccccc1)N(C)c1ncnc2ccccc12` (centres undefined), the IC50 in the assay listed under Homo sapiens and with B-cell was more than 2000 nM throughout.

The record behind these values is ChEMBL document CHEMBL1134586, “S(+)-4-(1-Phenylethylamino)quinazolines as inhibitors of human immunoglobulin E synthesis: potency is dictated by stereochemistry and atomic point charges at N-1” (J Med Chem, 2001).
